In general, IC50 refers to the concentration that inhibits the measured activity by half.

From ChEMBL document CHEMBL1153877, “Lowering of 5-nitroimidazole's mutagenicity: towards optimal antiparasitic pharmacophore” (Eur J Med Chem, 2009) come the findings set out here.

The test system of series [1] is THP-1. Description: Cytotoxicity against human THP1 cells after 72 hrs by propidium iodide-based flow cytometry. In kind it is cell-based. Conditions: THP-1, 72 h. Put shortly:
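THP1 monocytes kept in RPMI with 10% foetal calf serum, 25 mM HEPES, 25 mM NaHCO₃ and 1% L-glutamine/penicillin-streptomycin at 37 °C, 6% CO₂. Cells at 10⁵ cells/mL exposed for 72 h to various concentrations from DMSO stocks. Drug-free and 0.5% DMSO final controls run alongside. Living cells counted by propidium iodide flow cytometry.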
On the technique in general: Flow cytometry measures light scatter and fluorescence of single cells or particles in a stream.

The test system of series [2] is Salmonella typhimurium. Description: Ratio of number of revertant per nmol of drug for Salmonella Typhimurium YG1042 to number of revertant per nmol of drug for Salmonella Typhimurium TA100. In kind it is toxicity, organism-based. Conditions: salmonella enterica subsp. enterica serovar typhimurium.
The subject of series [3] is Trichomonas vaginalis. As to the kind of experiment: Antitrichomonas activity against Trichomonas vaginalis TVR87 after 48 hrs by trypan blue staining. In kind it is functional, organism-based. The conditions noted are these: TVR87, 48 h. In outline:
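T. vaginalis TVR87 trophozoites grown in TM 161 medium with 10% heat-inactivated horse serum, used one day after subculture in log phase. Assay at 5 × 10³ trophozoites/mL, triplicate cultures, incubated anaerobically at 37 °C for 48 h with a range of compound concentrations from DMSO stocks. DMSO 0.1% final served as negative control. Viable cells counted by trypan blue.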

Series [4] deals with Salmonella typhimurium. As to the kind of experiment: Induction of mutagenicity in Salmonella Typhimurium TA100 assessed as number of revertant per nmol after 48 hrs. In kind it is toxicity, organism-based. The conditions noted are these: salmonella enterica subsp. enterica serovar typhimurium. Put shortly: (§1)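 TA100 grown overnight in Nutrient Broth No. 2 with ampicillin. Bacteria preincubated 60 min at 37 °C with shaking with compound in DMSO and 0.1 mL PBS (0.15 M, pH 7.4). Top agar containing histidine/biotin added, then plated on Vogel-Bonner agar. Revertants counted after 48 h. Four consecutive doses in triplicate plates; solvent control in quadruplicate. Mutagenic power given as revertants per amount of compound.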

The test system of series [5] is Salmonella typhimurium. As to the kind of experiment: Induction of mutagenicity in Salmonella Typhimurium YG1042 assessed as number of revertant per nmol after 48 hrs relative to metranidazole. In kind it is toxicity, organism-based. The conditions noted are these: salmonella enterica subsp. enterica serovar typhimurium.
For series [6], the system named is Salmonella typhimurium. As to the kind of experiment: Induction of mutagenicity in Salmonella Typhimurium YG1042 assessed as number of revertant per ug after 48 hrs. The conditions noted are these: salmonella enterica subsp. enterica serovar typhimurium. In kind it is toxicity, organism-based. Put shortly:
(§2)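 YG1042, a TA100 derivative, grown overnight in Nutrient Broth No. 2 with ampicillin and kanamycin. Bacteria preincubated 60 min at 37 °C with shaking with compound in DMSO and 0.1 mL PBS (0.15 M, pH 7.4). Top agar containing histidine/biotin added, then plated on Vogel-Bonner agar. Revertants counted after 48 h. Four doses in triplicate plates; solvent control in quadruplicate. Mutagenic power given as revertants per amount of compound.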

The test system of series [7] is Salmonella typhimurium. Description: Induction of mutagenicity in Salmonella Typhimurium TA100 assessed as number of revertant per ug after 48 hrs. The conditions noted are these: salmonella enterica subsp. enterica serovar typhimurium. In kind it is toxicity, organism-based. In outline:
as §1

The test system of series [8] is Salmonella typhimurium. As to the kind of experiment: Induction of mutagenicity in Salmonella Typhimurium TA100 assessed as number of revertant per nmol after 48 hrs relative to metranidazole. In kind it is toxicity, organism-based. Conditions: salmonella enterica subsp. enterica serovar typhimurium.
Series [9] in a line: Specificity index, ratio of IC50 for human THP1 cells to IC50 for Trichomonas vaginalis TVR87. Also noted: species or system THP-1. Put shortly:
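Specificity index = IC50 against THP1 cells (72 h, propidium iodide flow cytometry) divided by IC50 against T. vaginalis (48 h, trypan blue).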

Series [10] has as its system Salmonella typhimurium. As to the kind of experiment: Induction of mutagenicity in Salmonella Typhimurium YG1042 assessed as number of revertant per nmol after 48 hrs. In kind it is toxicity, organism-based. Conditions: salmonella enterica subsp. enterica serovar typhimurium. In outline:
as §2

A value given as a limit tells only on which side of the number the result lay.

Turning to `Cc1ccc(S(=O)(=O)Cc2nc(C)n(CC(C)O)c2[N+](=O)[O-])cc1` (stereo not given), the half-maximal inhibitory concentration (IC50) was greater than 707 µM in [1] and 0.124 µM in series [3]. In series [2], the Ratio is 3.3. Also, the Activity in series [4] stood at 0.73; in [5] it was 0.03; in [6], 6.76; in series [7] it was 2.07; in series [8], 0.09; in [10] it was 2.39. Also, the “Ratio IC50” value in series [9] is listed as greater than 5701.
With `Cc1nc(CS(=O)(=O)c2ccc(Cl)cc2)c([N+](=O)[O-])n1CC(C)O` (stereo not given), the figures for the 50% inhibitory concentration (IC50) in series [1] and in series [3] were greater than 668 µM and 0.732 µM, respectively. Also, the Ratio in series [2] came out at 1.7. Further, the Activity is reported as 0.81 in series [4]; 0.02 in [5]; 3.72 in [6]; 2.18 in series [7]; 0.1 in series [8]; 1.39 in series [10]. Moreover, in series [9], the “Ratio IC50” value is on record as greater than 912.
Turning to `Cc1nc(CS(=O)(=O)c2ccc(Br)cc2)c([N+](=O)[O-])n1CC(C)O` (stereo not given), the concentration for half-maximal inhibition (IC50) in series [1] came to 126 µM; in series [3] it was 0.418 µM. Further, the Ratio in series [2] came to 0.9. The Activity in [4] amounted to 1.41; in series [5], 0.02; in [6], 3.08; in [7], 3.36; in series [8] it was 0.17; in series [10], 1.29. Also, the “Ratio IC50” value in [9] is 301.
Take `Cc1nc(CS(=O)(=O)c2ccccc2)c([N+](=O)[O-])n1CC(C)O` (stereo not given): the IC50 is 418 µM in [1] and 0.615 µM in series [3]. Besides, the Ratio in series [2] came out at 4.2. Besides, the Activity in [4] amounted to 0.88; in series [5] it was 0.04; in [6] it was 10.76; in series [7], 2.58; in [8], 0.1; in series [10] it was 3.65. Moreover, in series [9], the “Ratio IC50” value came out at 679.
With `Cc1ncc([N+](=O)[O-])n1C` [DIMETRIDAZOLE], the results for the IC50 in [1] and in series [3] were greater than 1770 µM and 0.708 µM, respectively. Besides, the Ratio in series [2] was found to be 10.3. The Activity turned out to be 21.71 in series [4]; 2.64 in [5]; 1578.04 in series [6]; 153.8 in series [7]; 2.6 in series [8]; 222.71 in [10]. Moreover, in [9], the “Ratio IC50” value was greater than 2501.
Regarding `Cc1ncc([N+](=O)[O-])n1CC(C)O` (stereo not given) [SECNIDAZOLE], the 50% inhibitory concentration (IC50) in series [1] was greater than 1350 µM; in [3], 0.81 µM. Further, the Ratio in [2] came out at 5. Moreover, the Activity in series [4] came to 4.77; in series [5], 0.28; in series [6], 128.44; in [7] it was 25.74; in series [8] it was 0.57; in [10] it was 23.78. Besides, the “Ratio IC50” value in [9] is listed as greater than 1666.
